Source: PubChem
This is a sample that favours compounds with a hit; in the whole collection about 5.6% have one here.
aDG glyco act: increases alpha dystroglycan glycosylation | Pro5-aDG cells, alpha-DG glycosylation AlphaScreen (IIH6); 0% Pro5, 100% B10-LARGE cell signal | activation, % at 10 µM | hit rate 0.22% among 360,000;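 active = activation of at least 8% versus controls, or a plate z-score of at least 8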;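 note: Pro5 are CHO cells carrying HIG-tagged alpha-DG that lacks glycosylation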
MPTP inh: blocks calcium-induced mitochondrial swelling; hit rate 1.4% among 360,000; inhibition, % at 10 µM; isolated mouse mitochondria, Ca2+ swelling absorbance, 30 min;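 active = inhibition of 50% or more, scaled per plate between neutral and stimulator controls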;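 note: 0% = DMSO wells given calcium and 100% = 1 mM EGTA wells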
UPR CHOP act: activators of apoptotic arm of unfolded protein response (CHOP); CHO-CHOP luciferase reporter, UPR activation, luminescence; percent of tunicamycin response over DMSO baseline; activation, % at 10 µM; hit rate 0.34% among 330,000;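 active = at 10 µM dose, activation of 40% or more, normalized to positive control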;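 note: 100% = tunicamycin at 10 µg/mL and 0% = DMSO alone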
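Test system: CHO CHOP reporter cells. Input: 500 CHO-CHOP cells per well. Medium: F12 with 10% FBS. Technique: luciferase luminescence. Measure: percent activation relative to tunicamycin control. Dosing: 10 µM compound, 0.5% DMSO. Timing: 16-18 h cell attachment, then 6 h compound exposure, 37 °C.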
UPR XBP1 act: activators of adaptive arm of unfolded protein response (XBP1); CHO-XBP1 luciferase reporter, IRE1-XBP1 UPR activation, luminescence; percent of tunicamycin response, DMSO as zero; activation, % at 20 µM; hit rate 0.33% among 330,000; AID 463104;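 active = versus positive control, 20 µM dose yields 30% or more activation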;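 note: 100% = tunicamycin at 10 µg/mL and 0% = DMSO only wells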
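Material: CHO-XBP1 cells stably carrying IRE1-XBP1-driven luciferase reporter | Medium: F12 with 10% serum | Compound dosing: 20 µM single concentration, DMSO 1% | Incubation: Overnight seeding at 37 °C, 6 h compound treatment at 37 °C | Detection: Steady-Glo luminescence read | Read-out basis: % activation of reporter signal versus tunicamycin and DMSO controls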
CHOP inhibitor: CHOP inhibition in unfolded protein response; CHO-K1 CHOP-promoter luciferase, tunicamycin-induced, 15-18 h; inhibition, % at 10 µM; hit rate 3.8% among 220,000;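 active = compounds that reduced the stress-induced luciferase reporter signal by more than about 70% of percent inhibition, limit read from the data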;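 note: 0% = tunicamycin plus vehicle and 100% = wells without tunicamycin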
NR3A LBD binder: modulates the human NR3A ligand-binding domain. hit rate 2.5% among 340,000. NR3A LBD differential scanning fluorimetry, Tm shift; 0% = protein alone, 100% = glycine-bound protein. Tm shift relative to glycine control, % at 25 µM. AID 1259313;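 active = melting temperature shift of at least 10% of the positive control shift, at one fixed dose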
MPTP counter: Rhodamine 123 counter-screen of mitochondrial pore hits. shares compounds with MPTP inh. isolated mitochondria, membrane potential, Rhodamine 123 fluorescence. inhibition, % at 10 µM. hit rate 78% among 5,000. AID 624504; in the data active = inhibition above about 22%;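 note: 0% = DMSO vehicle and 100% = positive control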
MPTP swell DR: MPTP inhibition, dose response swelling confirmation; shares compounds with MPTP inh; isolated mitochondria swelling, absorbance; IC50, µM; hit rate 58% among 780; in the data active = IC50 below about 20 µM
MPTP cs DR: active in counter-screen for permeability transition pore inhibitors | shares compounds with MPTP inh | isolated mitochondria counterscreen, fluorescence read-out | IC50, µM | hit rate 49% among 780; in the data active = IC50 below about 80 µM
The depositor's hits bear a star; i = inactive; / = not tested or not shown.

SMILES	aDG glyco act	MPTP inh	UPR CHOP act	UPR XBP1 act	CHOP inhibitor	NR3A LBD binder	MPTP counter	others
CC1CCc2c(sc(NC(=S)NC(=O)c3ccccc3)c2C#N)C1 (stereo unspecified)	0.0	65.9*	8.8	1.6	70.9*	0.5	70.2*
COc1ccc(-c2csc(C(C)(NC(C)=O)c3ccccc3)n2)cc1 (stereo unspecified)	0.3	0.4	/	/	/	/	/
COCc1nnc(NS(=O)(=O)c2ccc(OC)cc2)s1	-0.2	0.4	/	/	/	-0.5	/
Oc1cccc2c(NC(=S)Nc3ccc(OC(F)F)cc3)cccc12	-0.1	62.2*	0.2	2.0	33.1	11.0*	80.0*
c1ccc2c(c1)COC(CNC1CCCCC1)OC2	0.1	-2.0	0.5	0.3	9.0	0.3	/
Cc1ccc(/C=C2/SC(=S)N(c3ccc(S(=O)(=O)Nc4nccs4)cc3)C2=O)cc1	0.1	95.7*	6.3	-0.9	58.0	3.7	74.6*
FC(F)Oc1ccc(NC(=S)NNc2ccnc3cc(Cl)ccc23)cc1	3.9	101.0*	1.6	-0.7	-64.7	3.8	65.0*
CN1CCN(CC(=O)N2c3ccccc3C(C)(c3ccc(Cl)cc3)CC2(C)C)CC1 (stereo unspecified)	2.0	74.9*	-3.6	0.4	32.2	7.2	-2.5	MPTP swell DR=18.7*;MPTP cs DR=>80
CCN1CCN(c2ncc(C(=O)Nc3cc(Cl)ccc3OC)c3ccccc23)CC1	3.0	77.7*	1.0	0.7	-9.1	0.2	-11.0	MPTP swell DR=i;MPTP cs DR=>80
FC(F)Oc1ccc(NC(=S)NCc2ccccc2)cc1Cl	-0.1	99.6*	-2.1	-1.7	45.1	-2.3	82.3*
O=C(CSc1nnc(-c2cccnc2)s1)Nc1ccnc2ccccc12	5.6	103.8*	4.4	0.1	56.0	0.5	73.4*
Cc1c(C(=O)OCC(=O)NCc2ccco2)cccc1[N+](=O)[O-]	0.2	-2.6	2.4	-1.2	/	-0.8	/
O=C(NC(NNc1ccc([N+](=O)[O-])cc1)(C(F)(F)F)C(F)(F)F)c1ccccc1Cl	-0.2	90.2*	-0.2	-0.4	55.3	-2.6	83.8*
C=C1CCC2[C@](C)(CO[C@@H]3O[C@H](CO)[C@@H](O)[C@H](O)[C@H]3O)CCC[C@@]2(C)[C@@H]1CCC1=CCOC1=O (stereo partly specified)	0.2	-2.1	-0.1	0.7	/	-1.8	/
CCN(CCC(=O)Nc1ccc(Br)c(C)c1)Cc1ccccc1	1.2	79.9*	0.8	-3.4	15.3	0.5	5.4	MPTP swell DR=i;MPTP cs DR=27.6*
Cc1sc(NC(=O)/C=C/c2ccco2)c(C(=O)OC(C)C)c1C	-0.2	52.2*	3.2	1.8	12.5	3.7	0.8	MPTP swell DR=>100;MPTP cs DR=>80
Cc1ccc(NS(=O)(=O)c2cccc(C(=O)NC3CCN(Cc4ccccc4)CC3)c2)cc1	0.7	3.4	/	/	/	1.4	/
c1ccc(-c2nc3nc4ccccc4nc3n2Cc2ccco2)cc1	0.3	-3.7	2.2	2.2	14.7	-1.2	/
Cn1c(SCC(=O)NCCc2ccccc2)ncc(C(=O)Nc2ccc(F)cc2)c1=O	-0.2	-0.7	1.9	-1.6	/	1.1	/
S=C(Nc1ccccc1Oc1ccccc1)Nc1cccc(Cl)c1Cl	-0.2	77.8*	/	/	34.8	-3.0	68.8*
COc1ccc(-[n+]2c(C)cc(/C=C3\Sc4ccccc4N3C)cc2C)cc1	1.3	94.6*	28.8	2.0	92.0*	-3.6	96.7*
CCN1CCN(CC(=O)n2c3c(c4ccccc42)CC(C)CC3)CC1 (stereo unspecified)	0.7	77.7*	0.0	-1.2	24.5	-5.8	-13.0	MPTP swell DR=8.65*;MPTP cs DR=>80
COC(=O)c1ccc(NC(=O)c2cccc(NC(=O)c3ccco3)c2)cc1	0.0	-0.3	2.9	-4.2	/	-5.8	/
